Laboratory results taken from ChEMBL document CHEMBL4371011, “Pyrrolone Derivatives as Intracellular Allosteric Modulators for Chemokine Receptors: Selective and Dual-Targeting Inhibitors of CC Chemokine Receptors 1 and 2” (J Med Chem, 2018).
pIC50, pKi: −log10 of the molar value. Several values for one entry are separate records, joined by “and”; a condition that tells them apart may be missing. Equal entries are not always repeated. Activity calls are given as the source filed them. No cut-off for these calls is given here.

Experiments:
[1] = molecular target: T1, C-C chemokine receptor type 2 (Homo sapiens, UniProt P41597); test: Displacement of [3H]-CCR2-RA-[R] from human TEV protease site linked CCR2b expressed in human U20S cell membranes co-expressing Gal4-VP16 transcription factor after 120 mins by scintillation spectrometry; settings: for pKi: read-out: Ki; for Ki: read-out: pKi (converted)
Target sequence in this assay (P41597 whole entry, the tested form may be a part): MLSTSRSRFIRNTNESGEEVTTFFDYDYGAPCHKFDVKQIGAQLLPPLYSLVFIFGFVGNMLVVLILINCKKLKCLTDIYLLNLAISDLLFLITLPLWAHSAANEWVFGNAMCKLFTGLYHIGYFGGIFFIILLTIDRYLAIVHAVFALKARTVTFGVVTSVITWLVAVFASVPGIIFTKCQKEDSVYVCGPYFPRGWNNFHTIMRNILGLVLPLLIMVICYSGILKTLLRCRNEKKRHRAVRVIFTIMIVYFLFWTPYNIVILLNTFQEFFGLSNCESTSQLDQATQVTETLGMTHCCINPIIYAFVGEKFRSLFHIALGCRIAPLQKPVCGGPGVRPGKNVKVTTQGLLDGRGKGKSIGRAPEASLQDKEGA

[2] = molecular target: T2, C-C chemokine receptor type 1 (Homo sapiens, UniProt P32246); test: biochemical
T2 sequence (P32246 whole entry): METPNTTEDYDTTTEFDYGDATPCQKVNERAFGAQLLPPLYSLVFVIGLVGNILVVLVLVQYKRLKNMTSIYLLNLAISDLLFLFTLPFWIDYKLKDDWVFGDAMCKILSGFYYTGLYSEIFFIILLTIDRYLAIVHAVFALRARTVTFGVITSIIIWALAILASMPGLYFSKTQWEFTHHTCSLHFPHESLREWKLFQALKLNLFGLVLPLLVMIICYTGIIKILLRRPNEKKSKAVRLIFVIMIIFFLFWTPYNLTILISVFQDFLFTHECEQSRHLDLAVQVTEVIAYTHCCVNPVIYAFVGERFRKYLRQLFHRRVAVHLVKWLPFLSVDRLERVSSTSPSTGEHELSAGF

[3] = molecular target: T1, C-C chemokine receptor type 2; test: (§1) Antagonist activity at human TEV protease site linked CCR2b expressed in human U20S cell membranes co-expressing Gal4-VP16 transcription factor assessed as reduction in CCL2-induced G-protein activation preincubated for 30 mins in presence of CCL2 followed by incubation of 90 mins by [35S]GTPgammaS binding assay; assay type: functional; settings: for pIC50: read-out: IC50; for IC50: read-out: pIC50 (converted)
In short: (§2)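 Stably transfected U2OS membranes (10 μg; human CCR1 or CCR2b) in 50 mM Tris-HCl pH 7.4 with 5 mM MgCl2, 100 mM NaCl, 1 mM EDTA, 0.05% BSA, 10 μM GDP and 10 μg saponin. Preincubated with graded compound plus 8 nM CCL3 (CCR1) or 20 nM CCL2 (CCR2), then 0.3 nM [35S]GTPγS for 90 min at 25 °C.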
Target sequence in this assay (P41597 whole entry, the tested form may be a part): as the sequence (P41597 whole entry, the tested form may be a part) above

[4] = molecular target: T1, C-C chemokine receptor type 2; test: Displacement of [3H]-CCR2-RA-[R] from human TEV protease site linked CCR2b expressed in human U20S cell membranes co-expressing Gal4-VP16 transcription factor at 1 uM after 120 mins by scintillation spectrometry relative to control
Target sequence in this assay (P41597 whole entry, looked up, the tested form may be a part): as the sequence (P41597 whole entry, the tested form may be a part) above

[5] = molecular target: T1, C-C chemokine receptor type 2; test: Inverse agonist activity at human TEV protease site linked CCR2b expressed in human U20S cell membranes co-expressing Gal4-VP16 transcription factor assessed as decrease in basal activity at 100 uM after 90 mins in presence of GDP by [35S]GTPgammaS binding assay relative to control; assay type: functional
In short: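 Basal G-protein activation on human CCR2b U2OS membranes (10 μg) plus 10 μg saponin and 10 μM GDP, pH 7.4 Tris buffer with NaCl, EDTA and BSA, no CCL2. Compound preincubated 30 min at 25 °C, then 90 min with 0.3 nM [35S]GTPγS. Bound label measured after filtration; change from basal.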
Target sequence in this assay (P41597 whole entry, looked up, the tested form may be a part): as the sequence (P41597 whole entry, the tested form may be a part) above

[6] = molecular target: T2, C-C chemokine receptor type 1; test: as §1, with “CCR1” for “CCR2b”, “CCL3-induced” for “CCL2-induced”, “CCL3” for “CCL2”; assay type: functional; settings: for pIC50: read-out: IC50; for IC50: read-out: pIC50 (converted); in short: as §2
[7] = molecular target: T3, C-C chemokine receptor type 1 (Homo sapiens) (UniProt P32246); test: Inverse agonist activity at human TEV protease site linked CCR1 expressed in human U20S cell membranes co-expressing Gal4-VP16 transcription factor assessed as decrease in basal activity after 90 mins in presence of 1 uM GDP by [35S]GTPgammaS binding assay relative to control; assay type: functional
T3 sequence (whole entry): T2 sequence (P32246 whole entry)
In short: (§3)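 Basal [35S]GTPγS binding on human CCR1 U2OS membranes (10 μg) with saponin, in Tris/MgCl2/NaCl/EDTA/0.05% BSA, pH 7.4, without chemokine. Compound was tested at 100 μM with GDP at 1, 10 or 20 μM. Preincubation was 30 min at 25 °C, then 90 min after adding 0.3 nM [35S]GTPγS. Filtration and scintillation read-out; decrease versus basal.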

Homo sapiens = species: Homo sapiens; test: Selectivity ratio of IC50 for human TEV protease site linked CCR1 expressed in human U20S cell membranes co-expressing Gal4-VP16 transcription factor to IC50 for human TEV protease site linked CCR2b expressed in human U20S cell membranes co-expressing Gal4-VP16 transcription factor; assay type: cell-based
[8] = molecular target: T3, C-C chemokine receptor type 1 (Homo sapiens); test: Displacement of [3H]-CCR2-RA-[R] from human TEV protease site linked CCR1 expressed in human U20S cell membranes co-expressing Gal4-VP16 transcription factor at 1 uM after 120 mins by scintillation spectrometry relative to control
[9] = molecular target: T3, C-C chemokine receptor type 1 (Homo sapiens); test: Inverse agonist activity at human TEV protease site linked CCR1 expressed in human U20S cell membranes co-expressing Gal4-VP16 transcription factor assessed as decrease in basal activity at 100 uM after 90 mins in presence of 20 uM GDP by [35S]GTPgammaS binding assay relative to control; assay type: functional; in short: as §3
[10] = molecular target: T3, C-C chemokine receptor type 1 (Homo sapiens); test: Inverse agonist activity at human TEV protease site linked CCR1 expressed in human U20S cell membranes co-expressing Gal4-VP16 transcription factor assessed as decrease in basal activity at 100 uM after 90 mins in presence of 1 uM GDP by [35S]GTPgammaS binding assay relative to control; assay type: functional; in short: as §3
[11] = molecular target: T3, C-C chemokine receptor type 1 (Homo sapiens); test: Inverse agonist activity at human TEV protease site linked CCR1 expressed in human U20S cell membranes co-expressing Gal4-VP16 transcription factor assessed as decrease in basal activity at 100 uM after 90 mins in presence of 10 uM GDP by [35S]GTPgammaS binding assay relative to control; assay type: functional; in short: as §3

pKi [1]	pKi [2]	inhibition [4]	Structure (SMILES)	further results
6.67	7.07 and 7.06		CC(=O)C1=C(O)C(=O)N(c2ccc(C)cc2)C1c1ccc(Br)cc1 (stereo not drawn)	
6.67	7.19		CC(=O)C1=C(O)C(=O)N(c2ccc(Br)cc2F)C1c1cccc(Br)c1 (stereo not drawn)	
		0%	COc1cccc(C2C(C(C)=O)=C(O)C(=O)N2c2ccc(C)cc2)c1 (stereo not drawn)	inhibition [8]: 28%
	6.79	39%	CC(=O)C1=C(O)C(=O)N(c2ccc(C)cc2)C1c1ccccc1 (stereo not drawn)	
6.68	7.17		CC(=O)C1=C(O)C(=O)N(c2ccc(C)cc2)C1c1ccc(Cl)cc1 (stereo not drawn)	
7.09	7.25		CC(=O)C1=C(O)C(=O)N(c2ccc(C)cc2)C1C1CCCCC1 (stereo not drawn)	
		11%	CC(=O)C1=C(O)C(=O)N(c2ccc(C)cc2)C1c1cccc(C)c1 (stereo not drawn)	inhibition [8]: 47%
6.66	6.59		COc1ccc(N2C(=O)C(O)=C(C(C)=O)C2C2CCCCC2)cc1 (stereo not drawn)	Ki [1]: 0.214 µM
	6.71 and 6.70	36%	CC(=O)C1=C(O)C(=O)N(c2ccc(C)cc2)C1c1ccc(C)cc1 (stereo not drawn)	
	6.74	19%	CC(=O)C1=C(O)C(=O)N(c2ccc(C)cc2)C1c1cccc(Br)c1 (stereo not drawn)	
7.02	7.25		CC(=O)C1=C(O)C(=O)N(c2ccc(C)cc2)C1C1CCCCCC1 (stereo not drawn)	
6.77	7.24		CC(=O)C1=C(O)C(=O)N(c2ccc(C)cc2)C1C1CCCCCCC1 (stereo not drawn)	Ki [1]: 0.162 µM
	6.70	19%	CC(=O)C1=C(O)C(=O)N(c2ccc(C)cc2)C1c1cccc(Cl)c1 (stereo not drawn)	
6.98	7.52		CCC(=O)C1=C(O)C(=O)N(c2ccc(C)cc2)C1C1CCCCC1 (stereo not drawn)	
	6.27	5%	COc1ccc(C2C(C(C)=O)=C(O)C(=O)N2c2ccc(C)cc2)cc1 (stereo not drawn)	
	7.11	37%	Cc1ccc(N2C(=O)C(O)=C(C(=O)c3ccccc3)C2C2CCCCC2)cc1 (stereo not drawn)	

The remaining lines, values behind:

Structure (SMILES)	pKi [1]	pKi [2]	inhibition [4]	further results
Cc1ccc(N2C(=O)C(O)=C(C(=O)C(C)(C)C)C2C2CCCCC2)cc1 (stereo not drawn)	6.80	7.66		Ki [1]: 0.155 µM
CC(=O)C1=C(O)C(=O)N(c2ccc(Br)cc2)C1C1CCCCC1 (stereo not drawn)	7.77	7.62		
O=C(C1=C(O)C(=O)N(c2ccc(Br)cc2F)C1c1cccc(Br)c1)C1CC1 (stereo not drawn)		7.30	45%	pIC50 [3]: 5.06; Imax [5]: 58%; pIC50 [6]: 5.06; IC50 [6]: 8.51 µM; Activity [7]: Active
CC(=O)C1=C(O)C(=O)N(c2ccc(Cl)cc2)C1C1CCCCC1 (stereo not drawn)	7.72	7.41 and 7.40		
CC(=O)C1=C(O)C(=O)N(c2ccc(Br)cc2F)C1C1CCCCC1 (stereo not drawn)	8.22			pIC50 [3]: 7.52; pIC50 [6]: 6.23; IC50 [6]: 0.55 µM; Ratio IC50 (Homo sapiens): 19; Activity [7]: Active
CC(=O)C1=C(O)C(=O)N(c2ccc(C)c(F)c2)C1C1CCCCC1 (stereo not drawn)	7.24	7.32 and 7.31		
CCCC(=O)C1=C(O)C(=O)N(c2ccc(C)cc2)C1C1CCCCC1 (stereo not drawn)	6.84	7.54		Ki [1]: 0.138 µM
CC(=O)C1=C(O)C(=O)N(c2ccc(C)cc2F)C1C1CCCCC1 (stereo not drawn)	7.43	7.56 and 7.54		
CC(=O)C1=C(O)C(=O)N(c2cccc(C)c2)C1C1CCCCC1 (stereo not drawn)	6.58	6.30		
CC(=O)C1=C(O)C(=O)N(c2ccc(Cl)c(C)c2)C1C1CCCCC1 (stereo not drawn)	8.05	7.51		Ki [1]: 0.00813 µM; pIC50 [3]: 7.40; IC50 [3]: 0.0339 µM; inhibition [9]: 25%; inhibition [10]: 22%; inhibition [11]: 26%; pIC50 [6]: 5.71; IC50 [6]: 1.86 µM; Ratio IC50 (Homo sapiens): 48; Activity [7]: Active
Cc1ccc(N2C(=O)C(O)=C(C(=O)OC(C)C)C2C2CCCCC2)cc1 (stereo not drawn)			6%	inhibition [8]: 36%
CC(=O)C1=C(O)C(=O)N(c2cccc(F)c2)C1C1CCCCC1 (stereo not drawn)			47%	inhibition [8]: 44%
CC(=O)C1=C(O)C(=O)N(c2ccc(C)c(C)c2)C1C1CCCCC1 (stereo not drawn)	7.74	7.37		
CC(=O)C1=C(O)C(=O)N(c2cccc(Cl)c2)C1C1CCCCC1 (stereo not drawn)	6.62	6.28 and 6.27		
CCCCC(=O)C1=C(O)C(=O)N(c2ccc(C)cc2)C1C1CCCCC1 (stereo not drawn)	6.80	7.51		Ki [1]: 0.155 µM
CC(=O)C1=C(O)C(=O)N(c2ccccc2)C1C1CCCCC1 (stereo not drawn)			45%	inhibition [8]: 42%
CCc1ccc(N2C(=O)C(O)=C(C(C)=O)C2C2CCCCC2)cc1 (stereo not drawn)	7.18	6.77		Ki [1]: 0.0646 µM
Cc1ccc(N2C(=O)C(O)=C(C(=O)C3CC3)C2C2CCCCC2)cc1 (stereo not drawn)	6.80	7.74 and 7.72		
O=C(C1=C(O)C(=O)N(c2ccc(Br)cc2F)C1C1CCCCC1)c1ccccc1 (stereo not drawn)	7.18	7.55		
CC(=O)C1=C(O)C(=O)N(c2cccc(C(F)(F)F)c2)C1C1CCCCC1 (stereo not drawn)	6.52			Ki [1]: 0.288 µM; inhibition [8]: 25%
O=C(C1=C(O)C(=O)N(c2ccc(Br)cc2F)C1C1CCCCC1)C1CC1 (stereo not drawn)	7.82	8.30		pIC50 [3]: 6.48; IC50 [3]: 0.288 µM; Imax [5]: 27%; pIC50 [6]: 6.02; IC50 [6]: 0.933 µM; Ratio IC50 (Homo sapiens): 3; Activity [7]: Active
CC(=O)C1=C(O)C(=O)N(c2ccc(C(F)(F)F)cc2)C1C1CCCCC1 (stereo not drawn)	7.04	6.86 and 6.84		
CCOC(=O)C1=C(O)C(=O)N(c2ccc(C)cc2)C1C1CCCCC1 (stereo not drawn)		6.70	31%	
Cc1ccc(N2C(=O)C(O)=C(C(=O)C(C)C)C2C2CCCCC2)cc1 (stereo not drawn)	6.50	7.39 and 7.38		
